Measured values of several laboratories.
Lines come from different studies, so protocols differ.
MMP7: Matrilysin (MMP7, Homo sapiens, UniProt P09237)

| SMILES | target | test | conditions | measurement | result |
| --- | --- | --- | --- | --- | --- |
| Cc1nn(C)cc1-c1nc2c(N3CCN(Cc4ccc(Cl)cc4)CC3)c(Cl)cnc2[nH]1 | Serine/threonine-protein kinase 32A (STK32A, Homo sapiens, UniProt Q8WU08) | binding, competition with immobilised ligand | 1 µM | remaining binding | 100% |
| N=C(N)c1ccc2cc(OC(=O)c3ccc(N=C(N)N)cc3)ccc2c1 | MMP7 | enzyme activity, inhibitor | 10 µM | inhibition | 5% |
| COc1ncccc1-c1cnn2ccc(N3CCN(C(=O)OC(C)C)CC3)nc12 | Phosphatidylinositol 4-phosphate 5-kinase type-1 gamma (PIP5K1C, Homo sapiens, UniProt O60331) | binding, competition with immobilised ligand | 1 µM | remaining binding | 53% |
| Cc1cc(=O)oc2cc(NC(=O)[C@H](CCCNC(=N)N)NC(=O)[C@H](CCCNC(=N)N)NC(=O)[C@@H](NC(=O)[C@H](CCCNC(=N)N)NC(=O)OC(C)(C)C)C(C)C)ccc12 | Furin (FURIN, Homo sapiens, UniProt P09958) | enzyme activity, substrate, fluorescence |  | Km | 44.6 µM |
| O=c1ccc2ccc3occc3c2o1 | Aldehyde dehydrogenase 1A1 (ALDH1A1, Homo sapiens, UniProt P00352) | enzyme activity, inhibitor, absorbance | 10 µM | activity vs control | 61% |
| Nc1ncc(-c2nc(N3CCOCC3)nc(N3CCOCC3)n2)c(C(F)F)n1 | Serine/threonine-protein kinase 17B (STK17B, Homo sapiens, UniProt O94768) | binding, competition with immobilised ligand | 10 µM | remaining binding | 85% |
| CCOC(=O)c1ccc(OC(=O)CCCCCNC(=N)N)cc1 | MMP7 | enzyme activity, inhibitor | 10 µM | inhibition | 3% |
| C#Cc1n[nH]c2c(-c3cn([C@@H](C)c4ccccn4)c(=O)[nH]c3=O)cc(F)cc12 | Tyrosine-protein kinase receptor UFO (AXL, Homo sapiens, UniProt P30530) | enzyme activity, inhibitor | 0.1 µM | inhibition | 13.4% |
